Assay results of several laboratories.
Lines come from different studies, so protocols differ.
Target: Bone morphogenetic protein receptor type-2 (BMPR2, Homo sapiens, UniProt Q13873)
Residues used in one study (Q13873 27-1038): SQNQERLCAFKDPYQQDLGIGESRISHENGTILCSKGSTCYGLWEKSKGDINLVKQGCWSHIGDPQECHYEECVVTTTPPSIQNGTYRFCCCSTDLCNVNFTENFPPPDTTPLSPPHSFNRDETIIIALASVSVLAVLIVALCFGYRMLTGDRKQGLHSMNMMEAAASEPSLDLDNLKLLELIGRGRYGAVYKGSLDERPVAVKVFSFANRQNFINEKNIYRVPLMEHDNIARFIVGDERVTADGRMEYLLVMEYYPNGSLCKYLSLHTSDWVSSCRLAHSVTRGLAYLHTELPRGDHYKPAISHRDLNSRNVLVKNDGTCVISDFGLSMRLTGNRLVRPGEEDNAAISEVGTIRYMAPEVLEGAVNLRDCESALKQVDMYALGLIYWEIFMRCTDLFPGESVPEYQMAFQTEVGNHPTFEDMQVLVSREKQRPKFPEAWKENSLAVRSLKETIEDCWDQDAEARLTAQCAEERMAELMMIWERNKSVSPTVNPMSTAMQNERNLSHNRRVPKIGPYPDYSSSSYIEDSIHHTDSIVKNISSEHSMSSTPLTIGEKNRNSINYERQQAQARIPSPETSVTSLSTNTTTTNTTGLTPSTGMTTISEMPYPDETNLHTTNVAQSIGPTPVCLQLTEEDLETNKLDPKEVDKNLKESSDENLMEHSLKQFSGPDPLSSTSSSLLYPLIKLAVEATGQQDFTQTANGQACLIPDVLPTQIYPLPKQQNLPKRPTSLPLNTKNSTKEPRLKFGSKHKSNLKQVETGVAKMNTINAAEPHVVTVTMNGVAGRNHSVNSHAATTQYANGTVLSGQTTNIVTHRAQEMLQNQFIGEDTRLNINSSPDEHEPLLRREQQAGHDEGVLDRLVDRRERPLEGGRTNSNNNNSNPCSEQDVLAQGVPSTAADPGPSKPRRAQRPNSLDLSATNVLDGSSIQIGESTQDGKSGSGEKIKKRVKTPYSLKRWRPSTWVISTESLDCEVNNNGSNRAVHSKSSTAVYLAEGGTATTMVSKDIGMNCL

SMILES | observed | method | tested at | remaining binding
Nc1ncc2c(n1)-c1c([nH]c3ccc(C#CC4CC4)cc13)CCCC2 | binding | competition with immobilised ligand | 1 µM | 96%
COc1cnc(Nc2cccc(S(N)(=O)=O)c2)nc1N1CCN(c2ccccc2)CC1 | binding | competition with immobilised ligand | 1 µM | 0.1%
O=C(Nc1c[nH]nc1C(=O)NC1CCNCC1)c1cc(F)cc(F)c1 | binding | competition with immobilised ligand | 1 µM | 100%
O=C(NCCCN1CCOCC1)c1ccc(Nc2nccc(-c3cc4ccccc4s3)n2)cc1 | binding | competition with immobilised ligand | 1 µM | 66%
C[C@@H]1CCN(c2nccc(-c3cnn4ncccc34)n2)C1 | binding | – | 1 µM | 90%
CNCc1ccccc1-c1csc([C@@H](C)Nc2nc(C)nc3cc(OC)c(OC)cc23)c1 | cell-free assay | competition with immobilised ligand | 1 µM | 100%
CCN1CCN(Cc2ccc(C(=O)Nc3ccc(C)c(Oc4ccc5c(c4)CC(=O)N5)c3)cc2C(F)(F)F)CC1 | binding | competition with immobilised ligand | 1 µM | 100%
O=C(c1ccc(Nc2nccc(-c3cc4ccccc4s3)n2)cc1)N1CCC(N2CCCC2)CC1 | binding | competition with immobilised ligand | 1 µM | 67%
c1cnn2ncc(-c3ccnc(N4CCC45COC5)n3)c2c1 | binding | – | 1 µM | 68%
CNC(=O)[C@@H]1CC[C@@H](n2c(-c3ccc4cnccc4c3)nc3ccc(C(=O)NCc4cccc(C(N)=O)c4)cc32)C1 | binding | competition with immobilised ligand | 1 µM | 0.25%
COc1ccnn2ncc(-c3ccnc(N(C)C)n3)c12 | binding | – | 1 µM | 65%
COc1cccc(CNC(=O)c2nc3scc(COCc4ccc(C(=O)O)cc4)c3c(=O)[nH]2)c1 | cell-free assay | competition with immobilised ligand | 1 µM | 71.8%
O=C(c1ccc(Nc2ncc(Cl)c(-c3cc4ccccc4s3)n2)cc1)N1CCC(N2CCCC2)CC1 | binding | competition with immobilised ligand | 1 µM | 29%
CC1CCCN1c1nccc(-c2cnn3ncccc23)n1 (stereo not drawn) | binding | – | 1 µM | 97%
C[C@@H]1CN(c2cc(-c3nn(C)c4ccc(OC5(C)CC5)cc34)ncn2)C[C@H](C)O1 | cell-free assay | competition with immobilised ligand | 1 µM | 54%
CC(C)(C)c1ccc(-c2nc(CBr)nn2-c2cccc(O)c2)cc1 | cell-free assay | competition with immobilised ligand | 10 µM | 81%
CSc1cccnc1N1CCN(Cc2nc3ccccc3[nH]2)CC1 | cell-free assay | competition with immobilised ligand | 1 µM | 80%
CN(c1nccc(-c2cnn3ncccc23)n1)C1CC1 | binding | – | 1 µM | 100%
CCOC(=O)c1cc2cc(-c3cc(C(=O)NCc4ccc(C(=O)O)cc4)nn3C)ccc2[nH]1 | cell-free assay | competition with immobilised ligand | 0.1 µM | 82%
C[C@@H]1CN(c2ccc3ncc(-c4ccc5[nH]nc(C6CC6)c5c4)n3n2)C[C@H](C)O1 | binding | competition with immobilised ligand | 50 nM | 89%
CN(C)c1ncc(F)c(-c2cnn3ncccc23)n1 | binding | – | 1 µM | 74%
CS(=O)(=O)c1cc(C2(NC(=O)c3cncc4c3cnn4-c3ccc(F)cc3)CC2)ccn1 | cell-free assay | competition with immobilised ligand | 1 µM | 99%
N[C@@H]1CCN(c2nccc(-c3cnn4ncccc34)n2)C1 | binding | – | 1 µM | 100%
CS(=O)(=O)N1CCCC(NC(=O)[C@H](CCC2CCCCC2)NC(=O)c2ccc(CNC(=O)c3cnc4ccccn34)cc2)C1 (stereo partly drawn) | cell-free assay | competition with immobilised ligand | 0.1 µM | 100%
